Compound activity deposited in PubChem by several laboratories.
aDG glyco up: alpha-DG glycosylation activation | Pro5-aDG cells, alpha-DG glycosylation AlphaScreen (IIH6); 0% Pro5, 100% B10-LARGE cell signal | activation, % at 10 µM | 360,000 tested, 0.22% active;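 active = activation of at least 8% versus controls, or a plate z-score of at least 8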;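 also: Pro5 are CHO cells carrying HIG-tagged alpha-DG that lacks glycosylation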
697 NFkB inh: lowers PMA/ionomycin-induced NF-kB signal in 697 B cells. 697 B-cell NF-kB luciferase reporter, 16 h. inhibition, % at 4 µM. 330,000 tested, 0.33% active. AID 435022; in the data active = inhibition above about 35%
NR2E3 ag-1: human photoreceptor-specific nuclear receptor agonism; Q9Y5X4; CHO-S Gal4-NCOR/VP16-NR2E3 two-hybrid, luciferase; inhibition of corepressor binding, % at 3.98 µM; 360,000 tested, 0.35% active; AID 602229;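 active = inhibition above the mean of all tested compounds plus 3 SD, cut at about 70% in these data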;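 also: higher means lower luciferase signal from less NR2E3 corepressor binding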
Target sequence (Q9Y5X4 whole entry, looked up, the tested form may be a part): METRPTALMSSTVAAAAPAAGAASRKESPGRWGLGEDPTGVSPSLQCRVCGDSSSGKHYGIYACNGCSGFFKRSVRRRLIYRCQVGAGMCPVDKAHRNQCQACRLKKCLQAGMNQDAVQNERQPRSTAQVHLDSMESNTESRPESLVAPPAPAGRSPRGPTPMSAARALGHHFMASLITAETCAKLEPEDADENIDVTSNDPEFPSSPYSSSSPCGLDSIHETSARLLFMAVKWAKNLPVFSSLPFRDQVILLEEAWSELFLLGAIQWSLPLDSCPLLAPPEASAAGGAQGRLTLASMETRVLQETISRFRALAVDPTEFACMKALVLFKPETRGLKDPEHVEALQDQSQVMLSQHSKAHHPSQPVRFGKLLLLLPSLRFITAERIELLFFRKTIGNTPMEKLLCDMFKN
NR2E3 ag-2: NR2E3 (human) agonism; GST-NR2E3/biotin-RetCOR TR-FRET, 1536-well; inhibition of corepressor binding, % at 4.78 µM; 320,000 tested, 0.12% active; AID 2300; Q9Y5X4;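 active = percent inhibition above the cutoff of mean plus 3 SD of all tested compounds, set per screening campaign, cut at about 20% in these data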
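System: GST-tagged NR2E3 plus biotinylated RetCOR corepressor; Buffer or medium: pH 7.5 Tris-based buffer; Probe or stimulus: RetCOR corepressor, biotinylated, 7 nM; Doses: compound at 4.8 µM, single dose; Schedule: 5 h incubation at 4 °C; Technique: time-resolved FRET; Evaluation: percent inhibition of TR-FRET ratio; Replication: one well per compound, singlicate testing.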
Jurkat NFkB inh: lowers PMA/ionomycin-induced NF-kB signal in Jurkat cells. PMA/ionomycin-induced NF-kB luciferase reporter, luminescence. inhibition, % at 4 µM. 330,000 tested, 0.53% active. AID 435003; in the data active = inhibition above about 50%
MPTP inh: blocks calcium-induced mitochondrial swelling; inhibition, % at 10 µM; isolated mouse mitochondria, Ca2+ swelling absorbance, 30 min; 360,000 tested, 1.4% active;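 active = inhibition of 50% or more, scaled per plate between neutral and stimulator controls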
NR2E3 ag confirm: confirmation of human NR2E3 nuclear receptor agonists; shares compounds with NR2E3 ag-2; cell-free NR2E3 corepressor release, TR-FRET, 5 h; activation (reported as inhibition), % at 3.98 µM; 360 tested, 39% active; in the data active = activation above about 20%
PPARg-NCOR2 ag: counter-screen for NR2E3 agonists: human PPARgamma-NCOR2 interaction agonists; shares compounds with NR2E3 ag-2; TR-FRET PPARg-NCOR2 coregulator interaction, biochemical; inhibition, % at 3.98 µM; 360 tested, 45% active; AID 504787; in the data active = inhibition above about 20%
Jurkat NFkB conf: lowers PMA/ionomycin-induced NF-kB signal in Jurkat cells. shares compounds with Jurkat NFkB inh. Jurkat NF-kB luciferase, 16 h. inhibition, % at 4 µM. 2,700 tested, 27% active;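 active = inhibition reaching about 45% at 4 µM in either replicate, limit read from the data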
697 NFkB conf: inhibitors of the PMA/ionomycin-induced NF-kB reporter in 697 B cells, retest; inhibition, % at 4 µM; 2,000 tested, 35% active; 697 B-cell NF-kB luciferase, 16 h; shares compounds with 697 NFkB inh; in the data active = inhibition mostly above about 28%, no sharp cut-off; inactive = mostly below about 22%
Of the large screens only hits and unclear results are named; the others gave an inactive call (follow-up assays come after a bar, where shown). A selection: hits, their analogues and other compounds. The true share with any hit is near 2.4%.

O=C(O)c1ccc(N/N=C/c2cccc(C(F)(F)F)c2)cc1	none | 697 NFkB conf inactive
O=C1C(=O)N(Cc2cccnc2)C(c2cccc(Br)c2)/C1=C(/O)c1ccc2c(c1)OCO2 (stereo not given)	NR2E3 ag-2 47 | NR2E3 ag confirm 27 | PPARg-NCOR2 ag 31
Cc1ccc(C(=O)Nc2nc3ccccc3c(=O)s2)cc1	NR2E3 ag-2 23 | NR2E3 ag confirm 43 | PPARg-NCOR2 ag 46
CCOc1cccc(C2C(C(=O)c3ccc(C)o3)=C(O)C(=O)N2Cc2ccncc2)c1 (stereo not given)	NR2E3 ag-2 26 | NR2E3 ag confirm inactive | PPARg-NCOR2 ag inactive
Cc1ccc(CNC(=O)Nc2ccc(OC(F)(F)F)cc2)n1C	none
O=C(NC1CCCCC1)c1ccc(-c2ccccc2[N+](=O)[O-])o1	none | Jurkat NFkB conf inactive
N#CCCN(Cc1cccnc1)C(=O)Nc1ccc(Cl)c(Cl)c1	none
N#Cc1c(-c2ccco2)nc(SCC(=O)Nc2cccc(Cl)c2)[nH]c1=O	NR2E3 ag-2 26 | NR2E3 ag confirm inactive | PPARg-NCOR2 ag 22
O=C(Nc1ccc2c(c1)OCO2)c1ccc(Br)s1	none | Jurkat NFkB conf inactive
CS(=O)(=O)N1CCN(c2ccc(Cl)cc2[N+](=O)[O-])CC1	NR2E3 ag-2 42 | NR2E3 ag confirm inactive | PPARg-NCOR2 ag inactive
Cn1nc(-c2ccc(Cl)cc2)nc2c(=O)n(C)c(=O)nc1-2	NR2E3 ag-2 37 (no result: aDG glyco up, NR2E3 ag-1, MPTP inh) | NR2E3 ag confirm 32 | PPARg-NCOR2 ag 56 | 697 NFkB conf inactive
O=C(/C=C/Nc1ccc(Br)cc1F)c1ccco1	none | 697 NFkB conf inactive
CCOc1cccc(C2C(C(=O)c3ccc(C)o3)=C(O)C(=O)N2CCCn2ccnc2)c1 (stereo not given)	NR2E3 ag-2 24 | NR2E3 ag confirm 29 | PPARg-NCOR2 ag 28
Cn1c(C(=O)Nc2ccc3c(c2)OCO3)cc2sccc21	none | Jurkat NFkB conf inactive
COc1ccc2nc(NC(=O)CSc3nc4ccccc4o3)sc2c1	NR2E3 ag-2 20 | NR2E3 ag confirm inactive | PPARg-NCOR2 ag inactive
C=CCOc1ccc(C2C(C(=O)c3ccc(C)o3)=C(O)C(=O)N2Cc2cccnc2)cc1 (stereo not given)	NR2E3 ag-2 20 | NR2E3 ag confirm inactive | PPARg-NCOR2 ag inactive
CC1CCCN(C(=O)CCCn2c(=S)[nH]c3ccccc3c2=O)C1 (stereo not given)	none
S=C(NCCc1ccccn1)Nc1ccc(Cl)c(Cl)c1	none
C(=C\c1ccc2ccccc2n1)/c1ccccc1	none | 697 NFkB conf inactive
CCN(CC(=O)NC(C)C)Cc1nc2c(Br)cc(Br)cc2c(=O)[nH]1	NR2E3 ag-2 55 | NR2E3 ag confirm 56 | PPARg-NCOR2 ag 48
COc1ccc(NC(=O)C(=S)NC2CCCCC2)cc1	none | Jurkat NFkB conf inactive
CCOc1ccc(Br)cc1C(=O)Nc1ccc(C(=O)NCC(C)C)cc1	NR2E3 ag-2 34 | NR2E3 ag confirm 33 | PPARg-NCOR2 ag 38
COc1cccc(C(=O)Nc2ccc3ccccc3c2)c1	NR2E3 ag-2 30 | NR2E3 ag confirm inactive | PPARg-NCOR2 ag inactive | Jurkat NFkB conf inactive | 697 NFkB conf inactive
Cn1cccc1C(=O)NC(=O)COC(=O)CCNS(=O)(=O)c1ccc(Cl)cc1	none (no result: NR2E3 ag-2)
CC1Cc2nc(SCC(=O)Nc3nccs3)n(C)c(=O)c2S1 (stereo not given)	NR2E3 ag-2 21 | NR2E3 ag confirm inactive | PPARg-NCOR2 ag inactive
Cc1cc(SCC(=O)NC2CCCC2)nc2ccccc12	NR2E3 ag-2 22 | NR2E3 ag confirm inactive | PPARg-NCOR2 ag inactive
O=C(Nc1ccc(C(=O)O)cc1)Nc1ccc([N+](=O)[O-])cc1	none
O=C(CSc1ncnc2c1oc1ccccc12)Nc1ccccc1C(F)(F)F	NR2E3 ag-2 44 | NR2E3 ag confirm 70 | PPARg-NCOR2 ag 74
O=c1[nH]c(Nc2ccccc2)cc2ccccc12	NR2E3 ag-2 27 | NR2E3 ag confirm inactive | PPARg-NCOR2 ag inactive
Nc1ccc2c(c1)C(=O)C(=O)c1ccccc1-2	NR2E3 ag-2 20, Jurkat NFkB inh 84 | NR2E3 ag confirm inactive | PPARg-NCOR2 ag 48 | Jurkat NFkB conf inactive
Cn1c(N2CCCC2)nc2c1c(=O)[nH]c(=O)n2C	none
COC(=O)c1cc2c(C)c(C)c3ccccn3c-2c1C(=O)OC	none
COc1cccc(C2/C(=C(/O)c3ccc4c(c3)OCO4)C(=O)C(=O)N2CCN2CCOCC2)c1 (stereo not given)	NR2E3 ag-2 30 | NR2E3 ag confirm 29 | PPARg-NCOR2 ag 27
O=C(NCCCN1CCCC1=O)c1cc2nc(-c3ccco3)cc(C(F)(F)F)n2n1	NR2E3 ag-2 22 | NR2E3 ag confirm inactive | PPARg-NCOR2 ag inactive
COc1ccc(CNC(=O)CSc2n[nH]c(N)n2)cc1	none
O=C(CC(Nc1ccccc1Cl)C(=O)OCC(=O)c1cccs1)c1ccccc1 (stereo not given)	none | Jurkat NFkB conf inactive
COc1ccc(/C=C2\COc3ccccc3C2=O)c(OC)c1	none
O=C(CN1C(=O)COc2ccccc21)N(Cc1cccnc1)Cc1ccccc1F	NR2E3 ag-2 31 | NR2E3 ag confirm inactive | PPARg-NCOR2 ag inactive
COc1ccc(CNC(=O)c2[nH]c(C(F)(F)F)nc2-c2ccccc2)cc1OC	none (no result: 697 NFkB inh, NR2E3 ag-2, Jurkat NFkB inh)
CC(=O)c1sc(NC(=O)c2ccc(C(C)(C)C)cc2)nc1C	none | Jurkat NFkB conf inactive
N#CCCSc1ncnc2c1oc1ccccc12	NR2E3 ag-2 21 | NR2E3 ag confirm inactive | PPARg-NCOR2 ag inactive
CC1=C(C(=O)OC(C)C)C(c2cn(-c3ccccc3)nc2-c2cccs2)NC(=O)N1 (stereo not given)	none
